# Measurements collected from several papers.
# Organism: Pseudomonas aeruginosa
# Observed: microbial growth
Compound,assay,system,setting,MIC
CC(C)Oc1c(NC(=O)c2ccc(NC(=O)[C@H](CC(N)=O)NC(=O)c3ccc(NC(=O)Cc4ccc(C#N)cc4)cc3)cc2)ccc(C(=O)Nc2ccc(C(=O)O)cc2)c1O,,PA14,,> 64 µg/mL
CN(C)[C@@H]1C(O)=C(C(N)=O)C(=O)[C@@]2(O)C(O)=C3C(=O)c4c(cc5ccc(CN6CC(F)(F)C6)cc5c4O)C[C@H]3C[C@@H]12,broth dilution,ATCC27853,,32 µg/mL
O=C(O)c1cn(C2CC2)c2cc(N3CCNCC3)c(F)cc2c1=O,broth dilution,,24 h,9.43 µM
Brc1cccc(NCc2ccc(Oc3ccccn3)cc2)c1,,,,> 50 µg/mL
CCCCCCC/C=C/C(=O)N1C(=O)/C(=C(\O)c2ccc(OCOCCOC)cc2)C(=O)C1CC(C)C (stereo not shown),,PA01,,> 200 µg/mL
CN(C)[C@@H]1C(O)=C(C(N)=O)C(=O)[C@@]2(O)C(O)=C3C(=O)c4c(O)c(N)nc(F)c4C[C@H]3C[C@@H]12.Cl.Cl,broth dilution,ATCC27853,,4 µg/mL
CN[C@H](CC(C)C)C(=O)N[C@H]1C(=O)N[C@@H](CC(N)=O)C(=O)N[C@H]2C(=O)N[C@H]3C(=O)N[C@H](C(=O)N[C@H](C(=O)O)c4cc(O)cc(O)c4-c4cc3ccc4O)[C@H](O)c3ccc(c(Cl)c3)Oc3cc2cc(c3O[C@@H]2O[C@H](CO)[C@@H](O)[C@H](O)[C@H]2O[C@H]2C[C@](C)(N)[C@H](O)[C@H](C)O2)Oc2ccc(cc2Cl)[C@H]1O,broth dilution,ATCC27853,18 h,> 32 µg/mL
CC(C)Oc1c(NC(=O)c2ccc(NC(=O)[C@H](CC(N)=O)NC(=O)c3ccc(NC(=O)c4ccc(C#N)cc4)cc3)cc2)ccc(C(=O)N[C@@H]2CONC2=O)c1O,,PA14,,> 64 µg/mL
Cc1ccc(C)n1-c1ccc(-c2nnc(-c3ccc(N(C)C)cc3)[nH]2)cc1,broth dilution,ATCC10145,18 h,250 µg/mL
Cc1c(CN(C)C(=O)/C=C/c2cnc3c(c2)CC(NC(=O)OC(C)(C)C)C(=O)N3)oc2ccccc12 (stereo not shown),broth dilution,PA01,,> 32 µg/mL
CN(Cc1ccc2cc3c(c(O)c2c1)C(=O)C1=C(O)[C@]2(O)C(=O)C(C(N)=O)=C(O)[C@@H](N(C)C)[C@@H]2C[C@@H]1C3)c1ccccc1,broth dilution,ATCC27853,,32 µg/mL
[H]/N=C(/N)N[C@H]1[C@H](O)[C@@H](O)[C@H](O[C@@H]2O[C@@H](C)[C@](O)(C=O)[C@H]2O[C@@H]2O[C@@H](CO)[C@H](O)[C@@H](O)[C@@H]2NC)[C@@H](N/C(N)=N\[H])[C@@H]1O,broth dilution,PAO1,,64 µg/mL
C[C@H]1COc2c(N3CCN(C)CC3)c(F)cc3c(=O)c(C(=O)O)cn1c23,broth dilution,CMCC10104,,138 µM
CN(C)[C@@H]1C(O)=C(C(N)=O)C(=O)[C@@]2(O)C(O)=C3C(=O)c4c(cnc(-c5ccccc5)c4O)C[C@H]3C[C@@H]12.Cl.Cl,broth dilution,ATCC27853,,> 32 µg/mL
CC1(C)SC2C(NC(=O)C(NC(=O)C3=C(O)C(Cc4ccsc4)NC3=O)c3ccccc3)C(=O)N2C1C(=O)O (stereo not shown),,,,25 µg/mL
CC(C)Oc1c(NC(=O)c2ccc(NC(=O)[C@H](CC(N)=O)NC(=O)c3ccc(NC(=O)c4cc(=O)c(O)c[nH]4)cc3)cc2)ccc(C(=O)Nc2ccc(C(=O)O)cc2)c1O,,PA14,,> 64 µg/mL
CC(C)CNc1nc(Cl)c2c(c1O)C(=O)C1=C(O)[C@]3(O)C(=O)C(C(N)=O)=C(O)[C@@H](N(C)C)[C@@H]3C[C@@H]1C2.Cl.Cl.Cl,broth dilution,ATCC27853,,> 32 µg/mL
O=C(CCc1ccc(O)c(O)c1)NCCCCCCCC[P+](c1ccccc1)(c1ccccc1)c1ccccc1.[Br-],broth dilution,ATCC27853,18 h,> 32 µg/mL
O=c1cc(-c2ccccc2)oc2cc(O)cc(O)c12,broth dilution,PAO1,,128 µg/mL
Cc1ccc(NCc2ccc(Oc3ccccn3)cc2)cc1,,,,> 50 µg/mL
CC1=NN(CNc2c(O)c(S(=O)(=O)O)cc3ccccc23)C(=O)C1=NNn1c(-c2ccccc2)nc2ccccc2c1=O,broth dilution,,24 h,41.8 µM
CC(C)Oc1c(NC(=O)c2ccc(NC(=O)[C@H](CC(N)=O)NC(=O)c3ccc(NC(=O)c4ccc(C#N)c(Cl)c4)cc3)cc2)ccc(C(=O)Nc2ccc(C(=O)O)cc2)c1O,,PA14,,> 64 µg/mL
Cc1ccc(C)n1-c1ccc(-c2nnc(-c3cccc([N+](=O)[O-])c3)[nH]2)cc1,broth dilution,ATCC10145,18 h,250 µg/mL
COc1ccc(-c2nc3ccccc3n2Cc2ccccc2)cc1OC,broth dilution,ATCC27853,,256 µg/mL
CCCCCCC#Cc1cncc(-c2nnc(SCc3ccc([N+](=O)[O-])o3)n2C2CC2)c1,,,,≥ 20 µg/mL
O=C(Nc1ccc([N+](=O)[O-])cc1F)c1ccccc1O,broth dilution,ATCC27853,,> 64 µg/mL
CC(C)Oc1c(NC(=O)c2ccc(NC(=O)[C@H](CC(N)=O)NC(=O)c3ccc(CCNC(=O)c4ccc(C#N)cc4)cc3)cc2)ccc(C(=O)Nc2ccc(C(=O)O)cc2)c1O,,PA14,,> 64 µg/mL
CCCCCCC/C=C/C(=O)N1C(=O)/C(=C(\O)c2ccc(O)cc2)C(=O)C1CC(C)C (stereo not shown),,PA01,,> 200 µg/mL
CNc1nc(Cl)c2c(c1O)C(=O)C1=C(O)[C@]3(O)C(=O)C(C(N)=O)=C(O)[C@@H](N(C)C)[C@@H]3C[C@@H]1C2.Cl.Cl.Cl,broth dilution,ATCC27853,,8 µg/mL
CC(C)Oc1c(NC(=O)c2ccc(NC(=O)[C@H](CC(N)=O)NC(=O)c3ccc(NC(=O)c4ccc(C#N)nc4)cc3)cc2)ccc(C(=O)Nc2ccc(C(=O)O)cc2)c1O,,PA14,,> 64 µg/mL
C=CCOc1c(C)c(O)c(C(=O)/C=C/c2ccccc2)c(OC)c1C,broth dilution,ATCC27853,,5000 µg/mL
CN(C)[C@@H]1C(O)=C(C(N)=O)C(=O)[C@@]2(O)C(O)=C3C(=O)c4c(cc5ccc(CN6CC(F)C6)cc5c4O)C[C@H]3C[C@@H]12,broth dilution,ATCC27853,,32 µg/mL
COc1c(C)c(OC(C)=O)c(C)c(O)c1C(=O)/C=C/c1ccccc1,broth dilution,ATCC27853,,5000 µg/mL
CC(C)C1NC(=O)C(C(=O)NC(C(=O)NC2C(=O)N3C2SC(C)(C)C3C(=O)O)c2ccccc2)=C1O (stereo not shown),,,,50 µg/mL
Cc1ccc2nc(-c3ccc([N+](=O)[O-])cc3)n(Cc3ccccc3)c2c1,broth dilution,ATCC27853,,128 µg/mL
CC(C)Oc1c(NC(=O)c2ccc(NC(=O)[C@H](CC(N)=O)NC(=O)c3ccc(NC(=O)c4ccc(C#N)cc4)cc3)cc2)ccc(C(=O)Nc2ccc(C(=O)O)cc2)c1O,,PA14,,2 µg/mL
O=C(Nc1ccc2c(c1)OC(F)(F)O2)Nc1ccc(Cl)c(C(F)(F)F)c1,,DSM19882,,> 100 µM
